In assay [1] the test system is Sphaerechinus granularis. As to the kind of experiment: Inhibition of sea urchin egg fertilization after 10 mins. In kind it is functional. The essentials:
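Sphaerechinus granularis eggs, each experiment using eggs from a single female, about 50,000 eggs/ml. Eggs were treated 10 min with compound in MeOH-H2O (20:80), diluted five-fold with filtered sea water and fertilized. Controls were handled the same way. Cleavage was checked by light microscopy in vivo at 10 min and 2 h. Values are given as LD50 (M).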

Assay [2] concerns Sphaerechinus granularis. As to the kind of experiment: Inhibition of sea urchin egg fertilization at <10 uM after 10 mins.
Assay [3] concerns Cladosporium cucumerinum. As to the kind of experiment: Antifungal activity against Cladosporium cucumerinum. The class given is functional. In a few lines:
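Direct bioautography on TLC: samples spotted on TLC plates, then sprayed with a suspension of Cladosporium cucumerinum. Activity is recorded as the minimum inhibition dose in μg spotted.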

Structures are written as SMILES. The source made the active and inactive calls. The calls are words filed in the database; no cut-off is given here.

`CC(C)[C@@H](O)CC[C@@H](C)[C@H]1C[C@@H](O)[C@@H]2[C@]1(C)CC[C@@H]1[C@@]3(C)CC[C@H](O)[C@H](O)[C@@H]3[C@@H](O)C[C@]12O` registered an LD50 in assay [1] of 1 ×10⁻⁶ M.
Turning to `CC(C)[C@@H](O)CC[C@@H](C)[C@H]1C[C@@H](O)[C@@H]2[C@]1(C)CC[C@@H]1[C@@]3(C)CC[C@H](O)C[C@@H]3[C@@H](O)C[C@]12O`, the outcome in assay [2] was inactive. In assay [3], the MIC came out at 3 µg.
Compound `CO[C@H]1[C@H](O[C@H]2[C@H](OCC[C@@H](CC[C@@H](C)[C@H]3[C@@H](O)[C@@H](O)[C@@H]4[C@]3(C)CC[C@@H]3[C@@]5(C)CC[C@H](O)[C@H](O)[C@@H]5[C@@H](O)C[C@]34O)C(C)C)OC[C@@H](O)[C@@H]2O)OC[C@@H](O)[C@@H]1O` [HALITYLOSIDE A] showed an LD50 in assay [1] of 1 ×10⁻⁵ M. For the same compound, the MIC in assay [3] amounted to 40 µg.
For the compound `CO[C@H]1[C@H](O[C@H]2[C@H](OCC[C@@H](CC[C@@H](C)[C@H]3[C@@H](O)[C@@H](O)[C@@H]4[C@]3(C)CC[C@@H]3[C@@]5(C)CC[C@H](O)C[C@@H]5[C@@H](O)C[C@]34O)C(C)C)OC[C@@H](O)[C@@H]2O)OC[C@@H](O)[C@@H]1O` [HALITYLOSIDE B], in assay [1], the LD50 came to 1 ×10⁻⁵ M.
Same read-out and setting: the value for `CO[C@H]1[C@H](O[C@H]2[C@H](O[C@@H](CC[C@@H](C)[C@H]3C[C@@H](O)[C@@H]4[C@]3(C)CC[C@@H]3[C@@]5(C)CC[C@H](O)[C@H](O)[C@@H]5[C@@H](O)C[C@]34O)C(C)C)O[C@@H](CO)[C@@H]2O)OC[C@@H](OC)[C@@H]1O` [HALITYLOSIDE D] was 1 ×10⁻⁶ M.
On to `CO[C@H]1[C@H](O[C@H]2[C@H](O[C@@H](CC[C@@H](C)[C@H]3C[C@@H](O)[C@@H]4[C@]3(C)CC[C@@H]3[C@@]5(C)CC[C@H](O)C[C@@H]5[C@@H](O)C[C@]34O)C(C)C)O[C@@H](CO)[C@@H]2O)OC[C@@H](OC)[C@@H]1O` [HALITYLOSIDE E], for which the LD50 in assay [1] was found to be 1 ×10⁻⁷ M. This compound also yielded an MIC in assay [3] of 10 µg.
With `CO[C@H]1[C@H](O[C@H]2[C@H](O[C@@H](CC[C@@H](C)[C@H]3C[C@@H](O)[C@@H]4[C@]3(C)CC[C@@H]3[C@@]5(C)CC[C@H](O)C[C@@H]5[C@H](O)C[C@]34O)C(C)C)O[C@@H](CO)[C@@H]2O)OC[C@@H](OC)[C@@H]1O` [HALITYLOSIDE F], in assay [1], the LD50 came out at 1 ×10⁻⁶ M. The compound further returned an MIC in assay [3] of 5 µg.

Values taken from ChEMBL document CHEMBL1148177, “Starfish saponins, Part 50. Steroidal glycosides from the Okinawan starfish Nardoa tuberculata” (1993).
